Reference: ChEMBL document CHEMBL4616671, “Identification of N-Phenyl-7H-pyrrolo[2,3-d]pyrimidin-4-amine Derivatives as Novel, Potent, and Selective NF-κB Inducing Kinase (NIK) Inhibitors for the Treatment of Psoriasis” (J Med Chem, 2020)
Active and inactive are the calls of the source. No cut-off for these calls is given here.

What was measured:
[1] = molecular target: Mitogen-activated protein kinase kinase kinase 14 (Homo sapiens, UniProt Q99558); test: Inhibition of human NIK using myelin basic protein as substrate in presence of [gamma33P]ATP by hotspot assay
[2] = molecular target: NT-3 growth factor receptor (Homo sapiens, UniProt Q16288); test: Inhibition of human TRKC using poly[Glu:Tyr] (4:1) as substrate in presence of [gamma33P]ATP by hotspot assay
Sequence of NT-3 growth factor receptor (Q16288 whole entry): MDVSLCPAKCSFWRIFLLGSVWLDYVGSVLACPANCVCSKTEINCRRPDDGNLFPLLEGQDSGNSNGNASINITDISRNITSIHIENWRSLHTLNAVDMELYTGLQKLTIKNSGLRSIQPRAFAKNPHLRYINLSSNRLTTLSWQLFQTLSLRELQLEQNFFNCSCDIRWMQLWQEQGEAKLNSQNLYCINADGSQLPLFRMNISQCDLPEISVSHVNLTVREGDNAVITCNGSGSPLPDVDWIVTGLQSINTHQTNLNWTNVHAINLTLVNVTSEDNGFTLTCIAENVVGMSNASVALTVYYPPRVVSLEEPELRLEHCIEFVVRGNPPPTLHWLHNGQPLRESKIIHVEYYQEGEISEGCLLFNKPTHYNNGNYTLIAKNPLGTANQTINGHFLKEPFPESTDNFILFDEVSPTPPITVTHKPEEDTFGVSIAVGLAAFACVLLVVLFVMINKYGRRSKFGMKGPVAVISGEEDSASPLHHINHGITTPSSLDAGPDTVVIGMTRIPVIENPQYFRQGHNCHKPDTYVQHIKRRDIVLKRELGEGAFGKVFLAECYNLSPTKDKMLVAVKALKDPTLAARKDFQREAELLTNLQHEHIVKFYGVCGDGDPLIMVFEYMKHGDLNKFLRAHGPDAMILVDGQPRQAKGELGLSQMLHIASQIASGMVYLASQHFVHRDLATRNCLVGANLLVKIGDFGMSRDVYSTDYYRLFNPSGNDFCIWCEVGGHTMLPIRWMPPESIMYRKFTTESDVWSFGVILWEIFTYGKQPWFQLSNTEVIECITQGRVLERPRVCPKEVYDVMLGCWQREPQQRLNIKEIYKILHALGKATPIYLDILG

[3] = molecular target: Leucine-rich repeat serine/threonine-protein kinase 2 (Homo sapiens, UniProt Q5S007); test: Inhibition of human LRRK2 using [RLGRDKYKTLRQIRQ] as substrate in presence of [gamma33P]ATP by hotspot assay
Sequence of Leucine-rich repeat serine/threonine-protein kinase 2 (Q5S007 whole entry): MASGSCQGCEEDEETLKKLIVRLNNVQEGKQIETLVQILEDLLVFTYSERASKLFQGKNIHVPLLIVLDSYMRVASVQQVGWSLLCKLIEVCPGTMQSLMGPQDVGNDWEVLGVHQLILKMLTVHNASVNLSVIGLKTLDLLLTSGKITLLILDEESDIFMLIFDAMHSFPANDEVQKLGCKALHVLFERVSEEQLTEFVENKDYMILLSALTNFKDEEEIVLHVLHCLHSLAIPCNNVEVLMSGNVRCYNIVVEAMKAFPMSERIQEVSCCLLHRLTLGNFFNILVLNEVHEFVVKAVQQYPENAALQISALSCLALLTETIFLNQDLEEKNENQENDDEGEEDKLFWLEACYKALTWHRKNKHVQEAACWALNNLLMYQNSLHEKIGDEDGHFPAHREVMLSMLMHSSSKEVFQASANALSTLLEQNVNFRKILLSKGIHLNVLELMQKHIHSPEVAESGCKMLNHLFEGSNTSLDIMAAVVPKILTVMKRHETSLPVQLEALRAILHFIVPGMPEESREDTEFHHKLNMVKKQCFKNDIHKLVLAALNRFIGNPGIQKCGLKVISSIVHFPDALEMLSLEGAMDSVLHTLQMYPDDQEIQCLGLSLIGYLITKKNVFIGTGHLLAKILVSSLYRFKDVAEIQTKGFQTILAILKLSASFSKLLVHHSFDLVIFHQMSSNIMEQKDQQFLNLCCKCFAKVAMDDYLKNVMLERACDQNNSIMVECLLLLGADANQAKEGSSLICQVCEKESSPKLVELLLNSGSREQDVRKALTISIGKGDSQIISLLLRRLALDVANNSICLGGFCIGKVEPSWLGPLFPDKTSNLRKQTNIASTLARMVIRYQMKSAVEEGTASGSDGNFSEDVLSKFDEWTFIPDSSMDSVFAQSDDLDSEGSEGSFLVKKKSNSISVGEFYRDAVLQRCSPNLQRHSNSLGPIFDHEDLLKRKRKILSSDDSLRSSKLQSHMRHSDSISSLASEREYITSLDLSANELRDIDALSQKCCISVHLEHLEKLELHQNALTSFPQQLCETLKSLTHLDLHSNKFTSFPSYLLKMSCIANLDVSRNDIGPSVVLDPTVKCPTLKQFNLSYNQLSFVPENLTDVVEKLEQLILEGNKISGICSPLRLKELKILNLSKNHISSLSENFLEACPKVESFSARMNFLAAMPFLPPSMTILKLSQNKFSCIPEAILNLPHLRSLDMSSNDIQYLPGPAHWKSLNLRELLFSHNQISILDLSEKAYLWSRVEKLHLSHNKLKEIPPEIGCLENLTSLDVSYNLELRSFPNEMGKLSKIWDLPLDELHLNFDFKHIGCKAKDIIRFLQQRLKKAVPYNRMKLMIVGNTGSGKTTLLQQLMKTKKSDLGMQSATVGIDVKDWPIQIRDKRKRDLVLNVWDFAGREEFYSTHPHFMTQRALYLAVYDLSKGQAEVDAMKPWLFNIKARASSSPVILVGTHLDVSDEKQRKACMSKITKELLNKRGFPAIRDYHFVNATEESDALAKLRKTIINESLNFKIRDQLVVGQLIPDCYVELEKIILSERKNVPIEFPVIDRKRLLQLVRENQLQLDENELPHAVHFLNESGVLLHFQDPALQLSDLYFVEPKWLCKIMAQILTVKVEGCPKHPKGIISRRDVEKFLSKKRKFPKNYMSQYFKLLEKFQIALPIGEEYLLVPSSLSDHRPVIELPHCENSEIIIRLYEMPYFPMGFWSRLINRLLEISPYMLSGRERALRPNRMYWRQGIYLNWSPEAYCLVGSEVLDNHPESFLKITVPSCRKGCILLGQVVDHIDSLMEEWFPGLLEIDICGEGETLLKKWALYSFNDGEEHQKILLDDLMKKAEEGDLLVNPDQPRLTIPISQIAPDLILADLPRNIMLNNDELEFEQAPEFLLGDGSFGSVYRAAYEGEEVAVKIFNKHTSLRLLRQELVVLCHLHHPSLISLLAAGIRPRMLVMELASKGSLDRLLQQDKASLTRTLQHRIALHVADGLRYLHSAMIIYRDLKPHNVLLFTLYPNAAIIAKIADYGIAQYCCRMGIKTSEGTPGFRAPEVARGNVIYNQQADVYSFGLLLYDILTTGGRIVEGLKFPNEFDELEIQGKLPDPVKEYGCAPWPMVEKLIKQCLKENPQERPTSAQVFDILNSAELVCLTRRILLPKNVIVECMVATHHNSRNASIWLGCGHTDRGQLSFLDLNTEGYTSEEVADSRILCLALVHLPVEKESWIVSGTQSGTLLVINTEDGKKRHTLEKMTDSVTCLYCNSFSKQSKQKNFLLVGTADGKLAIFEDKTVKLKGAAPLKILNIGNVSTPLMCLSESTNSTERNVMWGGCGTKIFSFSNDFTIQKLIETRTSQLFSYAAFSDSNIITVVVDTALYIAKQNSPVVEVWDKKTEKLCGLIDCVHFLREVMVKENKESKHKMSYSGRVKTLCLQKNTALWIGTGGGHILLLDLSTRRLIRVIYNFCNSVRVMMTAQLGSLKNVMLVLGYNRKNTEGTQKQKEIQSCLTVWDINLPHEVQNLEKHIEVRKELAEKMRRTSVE

J774 [4] = test: Antiinflammatory activity in mouse J774 cells assessed as inhibition of LPS-induced NO production at 1 uM preincubated for 2 hrs followed by LPS stimulation and measured after 22 hrs by Griess reagent based assay relative to control; assay type: functional
How it was run: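 J774 macrophages seeded at 2*10^4 cells/mL, 24 h at 37 °C 5% CO₂; compound in DMSO at 1 µM, 3 replicate wells, 2 h pre-incubation, then LPS at 1 ug/mL final for 22 h. Supernatant nitrite read with Griess reagent at 540 nm against a sodium nitrite standard curve. Inhibition % = (model − compound)/(model − control) NO ×100; mean ± SD, three independent experiments.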

[5] = Elimination half life in rat liver microsomes incubated for 10 mins followed by potassium phosphate buffer addition and measured after 5 to 60 mins by LC-MS/MS analysis; assay type: ADME, Microsome; conditions: read-out: beta t1/2
How it was run: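 Rat, dog, monkey or human liver microsomes pre-incubated with compound at 37 °C for 10 min; reaction started after pre-warming and stopped at 5, 15, 30, 60 min with chilled quench containing tolbutamide and labetalol. No-cofactor control in 100 mM potassium phosphate for 60 min. LC-MS/MS analysis; first-order fit: k = −slope, T1/2 = 0.693/k, CLint = k/microsomal protein concentration.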

[6] = Intrinsic hepatic clearance in human; assay type: ADME
How it was run: (§1)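 Scaled from microsomal intrinsic clearance: CLint,in vitro × microsomal protein per g liver × liver weight per kg body weight.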

[7] = Intrinsic hepatic clearance in monkey; assay type: ADME, Macaca mulatta; conditions: rhesus monkey, in vivo; how it was run: as §1
[8] = AUC (0 to infinity) in Sprague-Dawley rat at 10 mg/kg, po administered via gavage by LC-MS/MS analysis; assay type: ADME, organism-based; parameters: dose 10 mg/kg, time infinity, route oral; conditions: in vivo
How it was run: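 Single oral gavage in SD rats, 3 per group, as a suspension in saline with 0.5% CMC-Na and 0.2% Tween 80, 1 mg/mL. Plasma protein-precipitated with ACN containing internal standards, then LC-MS/MS. AUC0-∞ by linear trapezoidal rule, noncompartmental analysis. Mean ± SD of three rats.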

[9] = Oral bioavailability in Sprague-Dawley rat at 10 mg/kg administered via gavage by LC-MS/MS analysis; assay type: ADME, organism-based; conditions: in vivo
[10] = molecular target: Mitogen-activated protein kinase kinase kinase 14 (Mus musculus) (UniProt Q9WUL6); test: Inhibition of NIK in mouse J774 cells assessed as reduction in LPS-induced IL6 mRNA level by SYBR green dye-based quantitative PCR analysis; assay type: cell-based
Sequence of Mitogen-activated protein kinase kinase kinase 14 (Mus musculus) (Q9WUL6 whole entry): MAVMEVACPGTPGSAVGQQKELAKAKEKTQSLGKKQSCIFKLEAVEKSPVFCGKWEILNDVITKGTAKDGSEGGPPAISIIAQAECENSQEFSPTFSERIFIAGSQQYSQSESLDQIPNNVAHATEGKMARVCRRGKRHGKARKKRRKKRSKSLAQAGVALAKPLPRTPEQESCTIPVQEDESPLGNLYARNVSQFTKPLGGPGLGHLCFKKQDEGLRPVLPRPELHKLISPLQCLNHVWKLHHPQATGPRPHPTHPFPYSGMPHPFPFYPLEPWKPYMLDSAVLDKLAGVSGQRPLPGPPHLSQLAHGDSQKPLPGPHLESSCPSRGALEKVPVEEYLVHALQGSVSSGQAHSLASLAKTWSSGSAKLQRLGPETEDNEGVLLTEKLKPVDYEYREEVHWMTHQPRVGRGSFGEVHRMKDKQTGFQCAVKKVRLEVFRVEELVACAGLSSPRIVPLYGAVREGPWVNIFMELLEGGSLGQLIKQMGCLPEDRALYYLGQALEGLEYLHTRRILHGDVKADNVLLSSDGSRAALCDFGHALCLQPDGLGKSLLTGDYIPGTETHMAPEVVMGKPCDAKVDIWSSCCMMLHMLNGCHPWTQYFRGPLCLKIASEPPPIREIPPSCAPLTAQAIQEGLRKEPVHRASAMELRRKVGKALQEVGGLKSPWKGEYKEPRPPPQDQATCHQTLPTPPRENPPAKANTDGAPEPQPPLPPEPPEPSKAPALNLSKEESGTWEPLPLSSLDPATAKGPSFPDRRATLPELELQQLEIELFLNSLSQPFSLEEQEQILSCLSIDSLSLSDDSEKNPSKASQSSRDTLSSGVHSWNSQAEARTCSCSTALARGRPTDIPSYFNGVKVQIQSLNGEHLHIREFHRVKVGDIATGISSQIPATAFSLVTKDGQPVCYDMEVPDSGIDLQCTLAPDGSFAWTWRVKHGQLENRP
How it was run: (§2)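 LPS-stimulated J774 macrophages; mRNA quantified by qPCR using 4 µL cDNA plus 16 µL master mix per reaction. Mean ± SD of three biological replicates; significance by two-tailed Student's t-test against the model group.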

J774 [11] = test: Antiinflammatory activity in mouse J774 cells assessed as reduction in LPS-induced CCL3 mRNA level by SYBR green dye-based quantitative PCR analysis; assay type: functional, cell-based; how it was run: as §2
J774 [12] = test: Antiinflammatory activity in mouse J774 cells assessed as reduction in LPS-induced NOS2 mRNA level by SYBR green dye-based quantitative PCR analysis; assay type: functional, cell-based; how it was run: as §2
Mus musculus [13] = test: Protection against IMQ-induced dermatitis in C57 mouse model of psoriasis assessed as reduction in skin swelling at 60 to 120 mg/kg, ig administered once daily starting from day 3 post IMQ-challenge and measured 2 days post-last dose of IMQ; assay type: functional, organism-based
How it was run: (§3)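 C57 mice given 5% imiquimod cream on the back once daily for 7 days; intragastric dosing 60 or 120 mg/kg once daily from day 3 to end, n = 6 per group. Dorsal skin phenotype assessed by imaging.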

Mus musculus [14] = test: Protection against IMQ-induced dermatitis in C57 mouse model of psoriasis assessed as reduction in roughness at 60 to 120 mg/kg, ig administered once daily starting from day 3 post IMQ-challenge and measured 2 days post-last dose of IMQ; assay type: functional, organism-based; how it was run: as §3
[15] = molecular target: Mitogen-activated protein kinase kinase kinase 14 (Mus musculus) (UniProt Q9WUL6); test: (§4) In vivo inhibition of NIK in C57 mouse model of IMQ-induced psoriasis assessed as reduction in NF-kappaB signalling in back skin by measuring decrease in TNF-alpha mRNA level at 60 to 120 mg/kg, po administered starting from day 3 post IMQ-challenge and measured 2 days post-last dose of IMQ by qPCR analysis; assay type: functional, organism-based
How it was run: (§5)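 IMQ psoriasis model: 5% imiquimod cream applied to C57 mouse back skin once daily for seven days; oral dosing 60 or 120 mg/kg once daily from day 3, n = 6 per group. Back-skin mRNA measured by qPCR.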

[16] = molecular target: Mitogen-activated protein kinase kinase kinase 14 (Mus musculus) (UniProt Q9WUL6); test: as §4, with “in” for “in TNF-alpha”, “mRNA IL-10” for “mRNA”; assay type: functional, organism-based; how it was run: as §5

CC(O)(C#Cc1ccc(N2CCOCC2)c(Nc2ncnc3[nH]ccc23)c1)c1nccs1 (racemic)
IC50 [1]: 9.7 nM
IC50 [2]: 50.1 nM
IC50 [3]: 94.6 nM
inhibition at 1 µM (J774 [4]): 86.3%
half-life [5]: 30.8 min
CLH [6]: 30.6 mL/min/kg
CLH [7]: 111 mL/min/kg
AUC(0-inf) [8]: 2680 ng·h/mL
bioavailability [9]: 64%
inhibition [10]: Active
Activity (J774 [11]): Active
Activity (J774 [12]): Active
Activity (Mus musculus [13]): Active
Activity (Mus musculus [14]): Active
inhibition [15]: Active
inhibition [16]: Active
